According to ChEMBL document CHEMBL1155347, “Synthesis and antimicrobial activities of novel quinoline derivatives carrying 1,2,4-triazole moiety” (2009):
≈ marks a conversion by molar mass, not a printed value.

Columns and labels:
Assay type in all cases: functional
Escherichia coli [1] = assay: Antibacterial activity against Escherichia coli ATCC 25922 at MIC after 3 to 4 days by agar well diffusion method
Staphylococcus aureus [2] = assay: Antibacterial activity against Staphylococcus aureus ATCC 25923 at MIC after 3 to 4 days by agar well diffusion method
Aspergillus fumigatus [3] = assay: Antifungal activity against Aspergillus fumigatus NCIM 902 by serial plate dilution method
Talaromyces marneffei [4] = assay: Antifungal activity against recultured Penicillium marneffei at MIC after 3 to 4 days by agar well diffusion method
How it was run: (§1)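 Sabouraud agar (peptone, D-glucose, agar; pH 5.7) seeded with spore suspension made by transferring a loopful of fungus to 3 mL normal saline. Excess decanted, plates dried 1 h at 37 °C. Compounds in DMSO at MIC added to punched wells; DMSO control. Triplicate plates kept 3–4 days at 37 °C.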

Pseudomonas aeruginosa [5] = assay: Antibacterial activity against Pseudomonas aeruginosa ATCC 27853 at MIC after 3 to 4 days by agar well diffusion method
Klebsiella pneumoniae [6] = assay: Antibacterial activity against recultured Klebsiella pneumoniae at MIC after 3 to 4 days by agar well diffusion method
Escherichia coli [7] = assay: Antibacterial activity against Escherichia coli ATCC 25922 after 16 to 18 hrs by serial plate dilution method
How it was run: (§2)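 Drug serially diluted in Mueller–Hinton broth in tubes, adjusted to pH 5.0 with phosphate buffer. Inoculated with standardized bacterial suspension and incubated 16–18 h at 37 °C. MIC taken as lowest concentration with no visible growth.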

Aspergillus flavus [8] = assay: Antifungal activity against Aspergillus flavus NCIM 524 by serial plate dilution method
Aspergillus fumigatus [9] = assay: Antifungal activity against Aspergillus fumigatus NCIM 902 at MIC after 3 to 4 days by agar well diffusion method; how it was run: as §1
Aspergillus flavus [10] = assay: Antifungal activity against Aspergillus flavus NCIM 524 at MIC after 3 to 4 days by agar well diffusion method; how it was run: as §1
Pseudomonas aeruginosa [11] = assay: Antibacterial activity against Pseudomonas aeruginosa ATCC 27853 after 16 to 18 hrs by serial plate dilution method; how it was run: as §2
[12] = test system: Trichophyton mentagrophytes; assay: Antifungal activity against recultured Trichophyton mentagrophytes at MIC after 3 to 4 days by agar well diffusion method; how it was run: as §1
Staphylococcus aureus [13] = assay: Antibacterial activity against Staphylococcus aureus ATCC 25923 after 16 to 18 hrs by serial plate dilution method; how it was run: as §2
Talaromyces marneffei [14] = assay: Antifungal activity against recultured Penicillium marneffei by serial plate dilution method
[15] = test system: Trichophyton mentagrophytes; assay: Antifungal activity against recultured Trichophyton mentagrophytes by serial plate dilution method
Klebsiella pneumoniae [16] = assay: Antibacterial activity against recultured Klebsiella pneumoniae after 16 to 18 hrs by serial plate dilution method; how it was run: as §2

Compound | MIC (Aspergillus fumigatus [3]) | MIC (Escherichia coli [7]) | MIC (Aspergillus flavus [8]) | MIC (Pseudomonas aeruginosa [11]) | MIC (Staphylococcus aureus [13]) | MIC (Talaromyces marneffei [14]) | MIC [15] | MIC (Klebsiella pneumoniae [16]) | inhibition zone (IZ) (Escherichia coli [1]) | inhibition zone (IZ) (Staphylococcus aureus [2]) | inhibition zone (IZ) (Talaromyces marneffei [4]) | inhibition zone (IZ) (Pseudomonas aeruginosa [5]) | inhibition zone (IZ) (Klebsiella pneumoniae [6]) | inhibition zone (IZ) (Aspergillus fumigatus [9]) | inhibition zone (IZ) (Aspergillus flavus [10]) | inhibition zone (IZ) [12]
FC(F)(F)c1cccc2c(NC3CC3)c(-c3nnc(S)n3-c3ccccc3)cnc12 | 6.25 µg/mL (≈ 14.6 µM) | 6.25 µg/mL (≈ 14.6 µM) | 6.25 µg/mL (≈ 14.6 µM) | 6.25 µg/mL (≈ 14.6 µM) | 6.25 µg/mL (≈ 14.6 µM) | 6.25 µg/mL (≈ 14.6 µM) | 6.25 µg/mL (≈ 14.6 µM) | 6.25 µg/mL (≈ 14.6 µM) | 20 mm | 16 mm | 16 mm | 16 mm | 16 mm | 16 mm | 16 mm | 20 mm
COCCn1c(S)nnc1-c1cnc2c(C(F)(F)F)cccc2c1NC1CCCCC1 | 6.25 µg/mL (≈ 13.8 µM) | 6.25 µg/mL (≈ 13.8 µM) | 6.25 µg/mL (≈ 13.8 µM) | 6.25 µg/mL (≈ 13.8 µM) | 6.25 µg/mL (≈ 13.8 µM) | 6.25 µg/mL (≈ 13.8 µM) | 6.25 µg/mL (≈ 13.8 µM) | 6.25 µg/mL (≈ 13.8 µM) | 20 mm | 16 mm | 16 mm | 16 mm | 16 mm | 16 mm | 16 mm | 20 mm
CC(C)N1CCN(c2c(-c3nnc(S)n3-c3ccccc3)cnc3c(C(F)(F)F)cccc23)CC1 | 50 µg/mL (≈ 100 µM) | 6.25 µg/mL (≈ 12.5 µM) | 50 µg/mL (≈ 100 µM) | 50 µg/mL (≈ 100 µM) | 50 µg/mL (≈ 100 µM) | 50 µg/mL (≈ 100 µM) | 50 µg/mL (≈ 100 µM) | 50 µg/mL (≈ 100 µM) | 20 mm | <10 mm | <10 mm | <10 mm | <10 mm | <10 mm | <10 mm | <10 mm
CC(C)(C)CCNc1c(-c2nnc(S)n2-c2ccccc2)cnc2c(C(F)(F)F)cccc12 | 6.25 µg/mL (≈ 13.3 µM) | 6.25 µg/mL (≈ 13.3 µM) | 6.25 µg/mL (≈ 13.3 µM) | 6.25 µg/mL (≈ 13.3 µM) | 6.25 µg/mL (≈ 13.3 µM) | 6.25 µg/mL (≈ 13.3 µM) | 6.25 µg/mL (≈ 13.3 µM) | 6.25 µg/mL (≈ 13.3 µM) | 20 mm | 16 mm | 16 mm | 16 mm | 16 mm | 16 mm | 16 mm | 20 mm

Continued by falling MIC (Aspergillus fumigatus [3]), values first:

MIC (Aspergillus fumigatus [3]) | MIC (Escherichia coli [7]) | MIC (Aspergillus flavus [8]) | MIC (Pseudomonas aeruginosa [11]) | MIC (Staphylococcus aureus [13]) | MIC (Talaromyces marneffei [14]) | MIC [15] | MIC (Klebsiella pneumoniae [16]) | Compound | inhibition zone (IZ) (Escherichia coli [1]) | inhibition zone (IZ) (Staphylococcus aureus [2]) | inhibition zone (IZ) (Talaromyces marneffei [4]) | inhibition zone (IZ) (Pseudomonas aeruginosa [5]) | inhibition zone (IZ) (Klebsiella pneumoniae [6]) | inhibition zone (IZ) (Aspergillus fumigatus [9]) | inhibition zone (IZ) (Aspergillus flavus [10]) | inhibition zone (IZ) [12]
50 µg/mL (≈ 119 µM) | 50 µg/mL (≈ 119 µM) | 50 µg/mL (≈ 119 µM) | 50 µg/mL (≈ 119 µM) | 50 µg/mL (≈ 119 µM) | 50 µg/mL (≈ 119 µM) | 50 µg/mL (≈ 119 µM) | 50 µg/mL (≈ 119 µM) | FC(F)(F)c1cccc2c(Cl)c(-c3nnc(S)n3Cc3ccccc3)cnc12 | <10 mm | <10 mm | <10 mm | <10 mm | <10 mm | <10 mm | <10 mm | <10 mm
50 µg/mL (≈ 90.5 µM) | 50 µg/mL (≈ 90.5 µM) | 50 µg/mL (≈ 90.5 µM) | 50 µg/mL (≈ 90.5 µM) | 6.25 µg/mL (≈ 11.3 µM) | 50 µg/mL (≈ 90.5 µM) | 50 µg/mL (≈ 90.5 µM) | 50 µg/mL (≈ 90.5 µM) | FC(F)(F)c1cccc2c(N3CCN(C4CCCCC4)CC3)c(-c3nnc(S)n3Cc3ccccc3)cnc12 | <10 mm | 16 mm | <10 mm | <10 mm | <10 mm | <10 mm | <10 mm | <10 mm
6.25 µg/mL (≈ 15.4 µM) | 6.25 µg/mL (≈ 15.4 µM) | 6.25 µg/mL (≈ 15.4 µM) | 6.25 µg/mL (≈ 15.4 µM) | 6.25 µg/mL (≈ 15.4 µM) | 6.25 µg/mL (≈ 15.4 µM) | 6.25 µg/mL (≈ 15.4 µM) | 6.25 µg/mL (≈ 15.4 µM) | FC(F)(F)c1cccc2c(Cl)c(-c3nnc(S)n3-c3ccccc3)cnc12 | 20 mm | 16 mm | 16 mm | 16 mm | 16 mm | 16 mm | 16 mm | 20 mm
